Reference: ChEMBL document CHEMBL5344483, “Design and synthesis of novel chloropyridazine hybrids as promising anticancer agents acting by apoptosis induction and PARP-1 inhibition through a molecular hybridization strategy” (RSC Med Chem, 2024)
pIC50: −log10 of the molar value. Calls of active or inactive are those of the source. The calls are words filed in the database; no cut-off is given here.

What was measured:
[1] = target: T1, Poly [ADP-ribose] polymerase 1 (Homo sapiens, UniProt P09874); assay: Inhibition of PARP1 (unknown origin) by ELISA
T1 sequence (P09874 whole entry): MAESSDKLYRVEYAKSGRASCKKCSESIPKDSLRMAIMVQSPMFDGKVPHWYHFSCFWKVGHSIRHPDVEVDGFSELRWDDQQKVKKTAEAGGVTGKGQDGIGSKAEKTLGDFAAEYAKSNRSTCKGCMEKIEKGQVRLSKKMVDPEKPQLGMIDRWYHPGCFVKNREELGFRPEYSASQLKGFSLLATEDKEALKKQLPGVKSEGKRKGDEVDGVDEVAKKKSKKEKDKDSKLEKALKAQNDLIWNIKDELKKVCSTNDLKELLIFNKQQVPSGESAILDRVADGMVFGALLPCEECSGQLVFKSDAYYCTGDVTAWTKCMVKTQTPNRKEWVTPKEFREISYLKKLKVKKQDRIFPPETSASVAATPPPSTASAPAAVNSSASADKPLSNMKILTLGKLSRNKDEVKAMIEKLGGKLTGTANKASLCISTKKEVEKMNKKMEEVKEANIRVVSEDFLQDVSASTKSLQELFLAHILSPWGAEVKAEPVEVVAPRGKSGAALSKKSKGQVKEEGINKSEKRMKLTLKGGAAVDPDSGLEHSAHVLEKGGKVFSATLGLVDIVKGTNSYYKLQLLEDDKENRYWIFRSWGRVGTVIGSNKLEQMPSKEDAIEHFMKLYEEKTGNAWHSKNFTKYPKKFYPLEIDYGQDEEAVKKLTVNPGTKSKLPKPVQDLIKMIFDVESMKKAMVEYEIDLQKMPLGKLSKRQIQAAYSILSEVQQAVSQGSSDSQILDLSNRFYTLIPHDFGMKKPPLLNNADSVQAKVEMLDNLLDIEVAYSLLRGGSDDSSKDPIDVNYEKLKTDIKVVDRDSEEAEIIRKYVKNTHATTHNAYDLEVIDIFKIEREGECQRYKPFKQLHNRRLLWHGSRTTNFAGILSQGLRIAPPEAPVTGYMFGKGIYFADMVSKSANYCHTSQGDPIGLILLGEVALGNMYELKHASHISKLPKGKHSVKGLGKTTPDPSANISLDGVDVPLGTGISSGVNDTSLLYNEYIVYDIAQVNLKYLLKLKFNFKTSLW

[2] = system: HNO 97 cell line; assay: Cytotoxicity against human HNO97 cells by SRB assay; type: functional, cell-based
Procedure, shortened: (§1)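 Cells seeded at 3×10^3 per well and allowed to attach for 24 h. Exposed to […], 12.5, 25 and 50 µg/mL for 48 h, triplicate wells per concentration, with a 1% v/v DMSO vehicle. Fixed in 20% TCA, stained with 0.4% SRB, and OD read at 570 nm. IC50 from sigmoidal dose-response fit of survival fraction (treated/control OD).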

[3] = system: HNO 97 cell line; assay: Induction of apoptosis in human HNO97 cells assessed as measuring fold increase in Bax protein expression level by sandwiched immunoassay relative to control; type: functional
Procedure, shortened: (§2)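 Sandwich ELISA on antibody-precoated wells. Sample incubated 1 h at 37 °C, then biotin-conjugated detection antibody 1 h at 37 °C, then avidin-HRP 30 min at 37 °C, with washes between steps. TMB substrate 10–20 min at 37 °C in the dark, stopped with sulphuric acid, read at 450 nm. Duplicate readings, zero-standard subtracted, quantified against a 7-point standard curve.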

[4] = target: T1, Poly [ADP-ribose] polymerase 1; assay: Inhibition of human PARP-1 in MDA-MB-231 cells assessed as accumulation of cleaved PARP-1 by immunoblot analysis; type: cell-based
Procedure, shortened: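 Drug-treated cells lysed and protein measured by BCA. Lysate (30 µg) separated by SDS-PAGE and transferred to PVDF. Probed with anti-PARP1 primary antibody (1:1000), then HRP-conjugated secondary (1:10,000), with alpha-tubulin as loading probe. Detected by ECL. Blots representative of at least three independent experiments.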

[5] = system: FaDu; assay: Anticancer activity against human FaDu cells assessed as growth inhibition at 100 microg/mL by SRB assay relative to control; type: functional; settings: read-out: GI
Procedure, shortened: (§3)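 Cells seeded at 3×10^3 per well and allowed to attach for 24 h. Treated with 100 µg/mL compound for 48 h, triplicate wells, with a 1% v/v DMSO vehicle control. Fixed in 20% TCA, stained with 0.4% SRB, and OD read at 570 nm. Survival fraction is treated OD/control OD.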

[6] = system: NCI-H460; assay: Anticancer activity against human NCI-H460 cells assessed as growth inhibition at 100 microg/mL by SRB assay relative to control; type: functional; settings: read-out: GI; procedure, shortened: as §3
[7] = system: HeLa; assay: Anticancer activity against human HeLa cells assessed as growth inhibition at 100 microg/mL by SRB assay relative to control; type: functional; settings: read-out: GI; procedure, shortened: as §3
[8] = system: HNO 97 cell line; assay: Induction of apoptosis in human HNO97 cells assessed as measuring fold decrease in CK 18 protein expression level by sandwiched immunoassay relative to control; type: functional; procedure, shortened: as §2
[9] = system: HNO 97 cell line; assay: Induction of apoptosis in human HNO97 cells assessed as measuring fold increase in caspase-3 protein expression level by sandwiched immunoassay relative to control; type: functional; procedure, shortened: as §2
[10] = system: A549; assay: Anticancer activity against human A549 cells assessed as growth inhibition at 100 microg/mL by SRB assay relative to control; type: functional; settings: read-out: GI; procedure, shortened: as §3
[11] = Cytotoxicity against human HSF (VGS) cells assessed as growth inhibition at 100 microg/mL by SRB assay relative to control; type: toxicity, cell-based; settings: at 100 µg/mL, read-out: GI
[12] = system: HNO 97 cell line; assay: Induction of apoptosis in human HNO97 cells assessed as measuring fold increase in caspase-6 protein expression level by sandwiched immunoassay relative to control; type: functional; procedure, shortened: as §2
[13] = system: Huh-7; assay: Anticancer activity against human Huh-7 cells assessed as growth inhibition at 100 microg/mL by SRB assay relative to control; type: functional; settings: read-out: GI; procedure, shortened: as §3
[14] = system: MCF7; assay: Anticancer activity against human MCF7 cells assessed as growth inhibition at 100 microg/mL by SRB assay relative to control; type: functional; settings: read-out: GI; procedure, shortened: as §3
[15] = system: HCT-116; assay: Anticancer activity against human HCT-116 cells assessed as growth inhibition at 100 microg/mL by SRB assay relative to control; type: functional; settings: read-out: GI; procedure, shortened: as §3
[16] = system: SK-BR-3; assay: Anticancer activity against human SK-BR-3 cells assessed as growth inhibition at 100 microg/mL by SRB assay relative to control; type: functional; settings: read-out: GI; procedure, shortened: as §3
[17] = system: HNO 97 cell line; assay: Induction of apoptosis in human HNO97 cells assessed as measuring fold decrease in Bcl-2 protein expression level by sandwiched immunoassay relative to control; type: functional; procedure, shortened: as §2
[18] = system: MDA-MB-231; assay: Antiproliferative activity against human MDA-MB-231 cells assessed as reduction in cell growth by coomassie Brilliant Blue staining based analysis; type: functional
[19] = system: MDA-MB-468; assay: Cytotoxicity against human MDA-MB-468 cells by SRB assay; type: functional, cell-based; procedure, shortened: as §1
[20] = system: A-375; assay: Anticancer activity against human A-375 cells assessed as growth inhibition at 100 microg/mL by SRB assay relative to control; type: functional; settings: read-out: GI; procedure, shortened: as §3
[21] = system: HNO 97 cell line; assay: Induction of apoptosis in human HNO97 cells assessed as measuring fold increase in p53 protein expression level by sandwiched immunoassay relative to control; type: functional; procedure, shortened: as §2
[22] = system: MDA-MB-468; assay: Anticancer activity against human MDA-MB-468 cells assessed as growth inhibition at 100 microg/mL by SRB assay relative to control; type: functional; settings: read-out: GI; procedure, shortened: as §3
[23] = system: HNO 97 cell line; assay: Anticancer activity against human HNO97 cells assessed as growth inhibition at 100 microg/mL by SRB assay relative to control; type: functional; settings: read-out: GI; procedure, shortened: as §3
[24] = system: HNO 97 cell line; assay: Induction of cell cycle arrest in human HNO97 cells assessed as cell population at G2-M phase by flow cytometry (reference value: 2.42%); type: functional
[25] = system: HNO 97 cell line; assay: Induction of cell cycle arrest in human HNO97 cells assessed as cell population at S phase by flow cytometry (reference value: 34.27%); type: functional
[26] = system: HNO 97 cell line; assay: Induction of cell cycle arrest in human HNO97 cells assessed as cell population at G0-G1 phase by flow cytometry (reference value: 63.31%); type: functional
[27] = system: FaDu; assay: Cytotoxicity against human FaDu cells by SRB assay; type: functional, cell-based; procedure, shortened: as §1

Structure (SMILES)	pIC50 [1]	pIC50 [2]	fold change (FC) [3]	inhibition [4]	inhibition of growth at 100 µg/mL [5]	inhibition of growth at 100 µg/mL [6]	inhibition of growth at 100 µg/mL [7]	fold change (FC) [8]	inhibition of growth at 100 µg/mL [10]	inhibition at 100 microg/mL [11]	inhibition of growth at 100 µg/mL [13]	inhibition of growth at 100 µg/mL [14]	inhibition of growth at 100 µg/mL [15]	inhibition of growth at 100 µg/mL [16]	Activity [18]	pIC50 [19]	inhibition of growth at 100 µg/mL [20]	inhibition of growth at 100 µg/mL [22]	inhibition of growth at 100 µg/mL [23]	pIC50 [27]	also measured
COc1cc(O)ccc1C(=O)/C=C/c1ccc(O)cc1	5.72	–	–	–	–	–	–	–	–	–	–	–	–	–	–	–	–	–	–	–	–
CC(=O)Nc1cccc(C(=O)/C=C/c2ccc(Oc3ccc(Cl)nn3)cc2)c1	–	4.89	18.26	Active	66.3%	69.6%	73.9%	0.43	71.5%	70%	70.8%	68.7%	77.8%	55.5%	Active	4.52	73%	91.1%	83.7%	–	fold change (FC) [9]: 9.44; fold change (FC) [12]: 10.49; fold change (FC) [17]: 0.65; fold change (FC) [21]: 7.01
Nc1ccc(C(=O)/C=C/c2ccc(Oc3ccc(Cl)nn3)cc2)cc1	–	4.91	14.9	Active	86.7%	61.3%	82.3%	0.54	66.5%	68.1%	73.9%	67.9%	66.9%	77.5%	Active	4.94	56.1%	95%	89.1%	4.57	Activity [24]: 1.05%; Activity [25]: 15.66%; fold change (FC) [9]: 7.55; Activity [26]: 83.28%; fold change (FC) [12]: 9.76; fold change (FC) [17]: 0.59; fold change (FC) [21]: 3.9
O=C(/C=C/c1ccc(Oc2ccc(Cl)nn2)cc1)c1ccccc1	–	4.77	–	–	80.9%	55.9%	51%	–	66.4%	52.2%	74.8%	63%	39%	70.5%	Active	4.58	29.3%	90.5%	85.3%	4.75	–
O=C(/C=C/c1ccc(Oc2ccc(Cl)nn2)cc1)c1ccc(OCc2ccc(Cl)cc2Cl)cc1	–	4.95	11.54	–	81.6%	52.4%	55%	0.5	65%	50.7%	67.8%	54.4%	75.1%	60.9%	Active	4.67	70.5%	84.2%	83.3%	4.22	Activity [24]: 8.57%; Activity [25]: 25.13%; fold change (FC) [9]: 8.7; Activity [26]: 66.3%; fold change (FC) [12]: 9.79; fold change (FC) [17]: 0.66; fold change (FC) [21]: 5.75
Cc1ccc(C(=O)/C=C/c2ccc(Oc3ccc(Cl)nn3)cc2)cc1	–	4.80	–	–	80.2%	72.4%	72.4%	–	74.1%	67.8%	75.4%	72.4%	78.5%	70.6%	Active	4.13	69.1%	88%	84.8%	3.92	–
CC(=O)Nc1ccc(C(=O)/C=C/c2ccc(Oc3ccc(Cl)nn3)cc2)cc1	–	4.67	–	Active	86.5%	63.3%	62.9%	–	69.3%	70.2%	77.5%	75%	54.5%	71.3%	Active	4.09	71.7%	89.7%	85.5%	4.51	–
O=c1[nH]nc2c3c(cccc13)Oc1ccc(CN3CCC(O)CC3)cc1-2 [E-7016]	5.52	–	–	–	–	–	–	–	–	–	–	–	–	–	–	–	–	–	–	–	–
COC1CCN(C(=O)c2cc(Cc3n[nH]c(=O)c4ccccc34)ccc2F)CC1 [AZD2461]	8.70	–	–	–	–	–	–	–	–	–	–	–	–	–	–	–	–	–	–	–	–
CC1(COc2ccc(/C=C3/SC(O)=NC3=O)cc2)CCCCC1	4.60	–	–	–	–	–	–	–	–	–	–	–	–	–	–	–	–	–	–	–	–
